Experimental data as given in publication PMC6210075 (ACS Omega, 2018).
Blank lines part the entries; values can stand above or below the compound they belong to.

Columns and labels:
[1] = molecular target: T1, human sEH (Homo sapiens, UniProt P34913); assay: sEH fluorescent inhibition assay; format: biochemical; conditions: compared to PF-750
T1 sequence (P34913 1-555): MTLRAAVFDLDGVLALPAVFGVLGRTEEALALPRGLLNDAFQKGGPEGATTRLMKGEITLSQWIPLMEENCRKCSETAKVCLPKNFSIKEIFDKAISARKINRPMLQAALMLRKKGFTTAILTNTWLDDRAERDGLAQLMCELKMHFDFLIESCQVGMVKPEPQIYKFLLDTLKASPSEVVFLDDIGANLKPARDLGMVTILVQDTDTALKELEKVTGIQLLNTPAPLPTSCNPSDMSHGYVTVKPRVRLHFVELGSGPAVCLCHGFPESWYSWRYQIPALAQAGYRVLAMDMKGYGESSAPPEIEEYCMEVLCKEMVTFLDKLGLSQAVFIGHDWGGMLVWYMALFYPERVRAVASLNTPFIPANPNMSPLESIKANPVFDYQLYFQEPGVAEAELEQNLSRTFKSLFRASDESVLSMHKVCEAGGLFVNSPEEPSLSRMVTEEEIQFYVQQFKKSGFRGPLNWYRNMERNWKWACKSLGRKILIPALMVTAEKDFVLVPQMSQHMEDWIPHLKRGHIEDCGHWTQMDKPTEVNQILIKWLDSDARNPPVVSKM

[2] = molecular target: T2, human FAAH (Homo sapiens, UniProt O00519); assay: FAAH fluorescent inhibition assay; format: biochemical; conditions: for decrease in activity/potency toward FAAH: compared to PF-750
T2 sequence (O00519 1-579): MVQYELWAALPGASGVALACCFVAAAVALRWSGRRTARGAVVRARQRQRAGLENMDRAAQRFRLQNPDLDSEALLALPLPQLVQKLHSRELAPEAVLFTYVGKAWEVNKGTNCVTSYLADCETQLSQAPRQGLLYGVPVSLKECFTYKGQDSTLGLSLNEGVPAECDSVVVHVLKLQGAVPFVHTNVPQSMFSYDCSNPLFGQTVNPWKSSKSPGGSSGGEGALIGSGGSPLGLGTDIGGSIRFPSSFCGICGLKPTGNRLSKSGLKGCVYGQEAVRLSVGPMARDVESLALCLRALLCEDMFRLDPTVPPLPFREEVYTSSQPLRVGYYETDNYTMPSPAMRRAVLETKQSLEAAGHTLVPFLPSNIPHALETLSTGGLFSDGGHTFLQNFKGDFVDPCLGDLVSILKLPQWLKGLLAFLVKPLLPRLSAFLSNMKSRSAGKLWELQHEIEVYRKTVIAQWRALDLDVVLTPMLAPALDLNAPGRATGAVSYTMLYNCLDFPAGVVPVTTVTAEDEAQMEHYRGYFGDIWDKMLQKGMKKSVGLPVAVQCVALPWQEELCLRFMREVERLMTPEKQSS

[3] = tested on: serine hydrolases; assay: Activity-based protein profiling; format: biochemical, mouse; conditions: mouse liver tissue homogenate, inhibitor 20 µM
[4] = molecular target: T3, serine hydrolases (Mus musculus, UniProt O08914); assay: Activity-based protein profiling; format: biochemical; conditions: mouse brain tissue homogenate, inhibitor 20 µM
T3 sequence (O08914 1-579): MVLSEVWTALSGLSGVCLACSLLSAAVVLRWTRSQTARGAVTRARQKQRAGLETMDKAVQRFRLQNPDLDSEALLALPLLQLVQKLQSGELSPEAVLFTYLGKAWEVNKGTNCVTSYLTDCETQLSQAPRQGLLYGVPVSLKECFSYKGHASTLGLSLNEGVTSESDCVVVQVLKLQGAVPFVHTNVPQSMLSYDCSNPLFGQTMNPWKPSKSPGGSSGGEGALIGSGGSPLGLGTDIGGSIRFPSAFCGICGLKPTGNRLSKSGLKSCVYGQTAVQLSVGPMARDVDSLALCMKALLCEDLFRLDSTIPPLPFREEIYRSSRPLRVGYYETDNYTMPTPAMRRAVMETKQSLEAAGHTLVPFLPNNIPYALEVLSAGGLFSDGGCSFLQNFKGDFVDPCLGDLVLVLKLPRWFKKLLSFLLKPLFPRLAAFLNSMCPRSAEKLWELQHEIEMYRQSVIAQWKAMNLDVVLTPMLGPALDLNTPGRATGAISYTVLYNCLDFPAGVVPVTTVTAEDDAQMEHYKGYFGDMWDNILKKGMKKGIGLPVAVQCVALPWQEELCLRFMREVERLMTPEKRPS

[5] = molecular target: T4, rat FAAH (Rattus norvegicus, UniProt P97612); assay: FAAH fluorescent inhibition assay, rat brain microsomes; format: biochemical; conditions: FAAH IC50 (5 min pre-incubation), 5 min pre-incubation
T4 sequence (P97612 1-579): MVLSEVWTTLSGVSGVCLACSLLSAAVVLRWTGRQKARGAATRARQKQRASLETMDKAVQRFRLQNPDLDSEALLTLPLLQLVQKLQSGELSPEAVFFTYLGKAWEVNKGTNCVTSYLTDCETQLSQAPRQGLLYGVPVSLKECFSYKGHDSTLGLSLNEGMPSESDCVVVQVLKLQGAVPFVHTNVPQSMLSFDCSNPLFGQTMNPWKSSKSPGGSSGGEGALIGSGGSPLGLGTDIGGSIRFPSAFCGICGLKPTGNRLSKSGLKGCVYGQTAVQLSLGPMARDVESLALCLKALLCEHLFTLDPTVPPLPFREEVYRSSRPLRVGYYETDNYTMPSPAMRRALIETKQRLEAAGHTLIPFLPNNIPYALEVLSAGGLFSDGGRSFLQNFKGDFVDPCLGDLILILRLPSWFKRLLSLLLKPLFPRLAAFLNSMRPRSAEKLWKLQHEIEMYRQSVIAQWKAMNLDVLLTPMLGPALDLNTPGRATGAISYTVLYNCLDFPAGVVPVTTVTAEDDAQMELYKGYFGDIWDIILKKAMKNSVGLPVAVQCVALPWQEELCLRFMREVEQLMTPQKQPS
Procedure, shortened: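 Rat brain microsomes: tissue homogenized in 20 mM phosphate (pH 7.4, 5 mM EDTA), spun at 9000g for 20 min, then 100 000g for 1 h, and stored at −80 °C. OMP (100 μM final) in 0.1 M sodium phosphate pH 8, 0.1 mg/mL BSA, 2% DMSO, 37 °C. Fluorescence (ex 303/em 394 nm) read every 30 s for 10 min. No-enzyme background subtracted. IC50 from linear regression of log[I] vs % remaining activity; triplicates.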

[6] = molecular target: T1, human sEH; assay: FRET-based displacement assay for inhibitor dissociation from sEH; format: binding
[7] = molecular target: T2, human FAAH; assay: Ki and kinact determination on FAAH; format: biochemical
Procedure, shortened: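 Crude baculovirus-expressed recombinant FAAH (High Five cell S9 fraction in 50 mM Tris/HCl pH 8.0, 1 mM CHAPS, 10% glycerol). OMP (100 μM final) was mixed with a range of test compound concentrations and held 5 min at 37 °C.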

[8] = Cassette dosing pharmacokinetics in rats; format: in vivo; conditions: male, Sprague-Dawley, rat, whole blood, po, 1 mg/kg
Procedure, shortened: (§1)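 Test compounds were given as a cassette cocktail at 1 mg/kg each, p.o. in PEG300, to groups of 4 rats or 4 mice. Blood was taken by tail vein at set intervals and group averages were used.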

[9] = molecular target: T5, mouse FAAH (Mus musculus, UniProt O08914); assay: FAAH fluorescent inhibition assay, mouse crude tissue homogenate; format: biochemical; conditions: FAAH IC50 (5 min pre-incubation)
T5 sequence (O08914 1-579): T3 sequence (O08914 1-579)

[10] = Cassette dosing pharmacokinetics in mice; format: in vivo; conditions: male, Swiss Webster, mouse, whole blood, po, 1 mg/kg
Procedure, shortened: as §1

SMILES: COc1ccc(NC(=O)N2CCC(Cc3cnc4ccccc4c3)CC2)cc1 [compound 5]
increase in activity/potency toward sEH [1]: 5 fold

SMILES: O=C(Nc1ccc(Cl)cc1)N1CCC(Cc2cnc3ccccc3c2)CC1 [compound 2]
decrease in activity/potency toward FAAH [2]: 3 fold

SMILES: O=C(Nc1ccc(C(F)(F)F)cc1)N1CCC(Cc2cccc(Oc3ccc(C(F)(F)F)cn3)c2)CC1 [compound 13]
other serine hydrolase bands (ABPP) [3]: neither 11, 13, 14, 18, nor PF-3845 had any effect on the intensity of other bands
intensity of the FAAH band (ABPP) [4]: does not appear to fully inhibit the band corresponding to FAAH
IC50 [5]: > 10 µM
t1/2 (half-life on the enzyme) ([6]; human sEH): 9.9 min
koff ([6]; read-out: koff × 10^–3): 1.2 s⁻¹
Ki [7]: 0.037 µM
kinact [7]: 0.000317 s⁻¹
kinact/KI [7]: 500000 M⁻¹ s⁻¹
AUC [8]: 0.74 µM·h
Cmax [8]: 66 nM
IC50 [9]: > 10 µM
AUC [10]: 0.75 µM·h
Cmax [10]: 65 nM

SMILES: COc1ccc(NC(=O)N2CCC(Cc3ccc4ccccc4c3)CC2)cc1 [compound 8]
increase in activity toward FAAH ([2]; compared to 5 (3-quinoline)): 4 fold

SMILES: NC(=O)c1cccc(-c2cccc(OC(=O)NC3CCCCC3)c2)c1 [URB597, cyclohexyl carbamic acid 3′-carbamoyl-biphenyl-3-yl ester, reference compound]
other serine hydrolase bands (ABPP) [3]: reduced the intensity of a band around 62.5 kDa
intensity of the FAAH band (ABPP) [4]: reduced

Results, then the compound that gave them:

decrease in activity/potency toward FAAH [2]: 3 fold
SMILES: O=C(Nc1ccccc1F)N1CCC(Cc2cnc3ccccc3c2)CC1 [compound 3]

increase in activity/potency toward sEH [1]: 7 fold
decrease in activity/potency toward FAAH [2]: 5 fold
SMILES: O=C(Nc1ccc(F)cc1)N1CCC(Cc2cnc3ccccc3c2)CC1 [compound 1]
